Source: PubChem (The Scripps Research Institute Molecular Screening Center)
TAAR1 antag: human TAAR1 antagonism. inhibition, % at 3 µM. CHO RD-HGA16 TAAR1, Fluo-8 calcium fluorescence, antagonist. actives 1.5% (n = 360,000). Q96RJ0;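 active means inhibition above a per-plate cutoff, the mean inhibition of test compounds on that plate plus 3 SD, cut at about 49% in these data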;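 further: 0% = DMSO plus EC80 beta-PEA response and 100% = DMSO alone without agonist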
Target sequence (Q96RJ0 whole entry, looked up): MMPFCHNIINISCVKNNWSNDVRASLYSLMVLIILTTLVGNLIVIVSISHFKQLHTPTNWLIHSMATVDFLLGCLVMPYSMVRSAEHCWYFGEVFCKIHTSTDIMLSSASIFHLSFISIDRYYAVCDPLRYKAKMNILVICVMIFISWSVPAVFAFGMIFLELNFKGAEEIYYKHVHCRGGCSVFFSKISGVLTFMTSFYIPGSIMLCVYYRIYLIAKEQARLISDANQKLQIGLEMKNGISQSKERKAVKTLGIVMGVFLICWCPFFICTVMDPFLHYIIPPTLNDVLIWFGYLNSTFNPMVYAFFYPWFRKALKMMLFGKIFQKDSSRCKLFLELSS
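Test system – hTAAR1-expressing CHO RD-HGA16 cells, Gα16-coupled · Also added – β-PEA at EC80 concentration, post-compound challenge · Compound – 3 µM, single point · Incubation – dye loading 75 min at 37 °C, then 30 min room temperature · Measured by – Fluo-8 intracellular calcium dye fluorescence, real-time kinetic reads · Benchmarks – vehicle and agonist controls · Replicates – singlicate, one well per test compound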
OX1R antag-1: OX1R (human) antagonism | O43613 | OX1R-expressing cells, FRET antagonist read-out | inhibition, % at 6.6 µM | actives 1.8% (n = 330,000) | AID 485270; in the data active means inhibition mostly above about 38%, no sharp cut-off; inactive means mostly below about 40%;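 further: 0% = agonist challenge alone and 100% = reference antagonist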
CHO parental Ca: counter-screen for OX1R antagonists: effect in parental CHO cells | parental CHO-K1, ATP-induced calcium, Fluo-8 fluorescence | inhibition, % at 5.6 µM | actives 0.63% (n = 330,000) | AID 463079;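 active means inhibition above that plate's mean sample inhibition plus 3 SD, cut at about 26% in these data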;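 further: 0% = ATP-challenged DMSO wells and 100% = DMSO wells without ATP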
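Assay system: untransfected parental CHO cell line. Also added: ATP agonist challenge. Dosing: one dose, 5.6 µM nominal. Measured by: Fluo-8 fluorescence. Read-out: % inhibition. Benchmarks: ATP wells versus no-ATP DMSO wells. Repeats: no replicates.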
OX1R antag-2: human HCRTR1 antagonism. O43613. CHO/OX1R cells, Fluo-8 calcium fluorescence, orexin A. inhibition, % at 5 µM. actives 0.43% (n = 330,000). AID 434989;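 active means inhibition above its plate's threshold, mean inhibition of all tested compounds on the plate plus 3 SD, cut at about 37% in these data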;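 further: 0% = orexin A challenge wells and 100% = SB-334867-A antagonist wells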
GalR3 antagonist: blocks the human galanin receptor 3 | inhibition, % at 3 µM | AID 651719 | O60755 | actives 0.44% (n = 360,000) | HEK293 GalR3-CNG cAMP membrane potential fluorescence; galR3 body fused to GalR1 C-terminus;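 active means inhibition above the screen-wide average plus 3 SD, cut at about 13% in these data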;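 further: forskolin and galanin both at EC90 stimulate the cells; cAMP rise reported by CNG channel membrane potential dye signal; 0% = forskolin plus galanin with DMSO and 100% = forskolin alone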
TAAR1 agonist: agonists of human TAAR1; actives 0.99% (n = 360,000); Q96RJ0; CHO RD-HGA16 TAAR1, Fluo-8 calcium fluorescence; vehicle wells 0%, saturating PEA agonist 100%; activation, % at 3 µM;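 active means activation above the mean activation of all test compounds in the run plus 3 SD, cut at about 38% in these data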
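Test system: RD-HGA16 (CHO) cells co-expressing Gα16 and hTAAR1 / Benchmarks: DMSO vehicle as 0%, PEA at EC100 as 100% / Repeats: no replicates (n 1) / Measure: % activation from peak over basal fluorescence ratio, DMSO-to-PEA scaled / Timing: 17-24 h plating, Fluo-8 75 min 37 °C, 30 min RT / Technique: kinetic Fluo-8 calcium fluorescence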
OX1R Ca confirm: confirmation of human orexin 1 receptor antagonists; shares compounds with OX1R antag-2; CHO/OX1R cells, orexin A calcium Fluo-8 fluorescence; actives 38% (n = 1,100); inhibition, % at 5 µM; in the data active means inhibition above about 29%;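 further: 0% = agonist challenge alone and 100% = reference antagonist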
CHO Ca triplic: counter-screen: parental CHO calcium response change, triplicate; actives 9.3% (n = 1,100); parental CHO-K1, ATP-induced calcium, Fluo-8 fluorescence; shares compounds with OX1R antag-2; inhibition, % at 5.6 µM;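 active means inhibition above a per-plate limit, the mean inhibition of that plate's test compounds plus 3 SD, cut at about 25% in these data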;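 further: 0% = ATP challenge with DMSO and 100% = DMSO without ATP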
OX1R HTRF confirm: confirmation of human orexin 1 receptor antagonists, HTRF format | actives 49% (n = 1,800) | OX1R-expressing cells, HTRF antagonist assay | AID 492964 | inhibition, % at 6.6 µM | shares compounds with OX1R antag-1; in the data active means inhibition above about 55%;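 further: CHO cells expressing OX1R stimulated with orexin A at about EC80; 0% = agonist challenge alone and 100% = reference antagonist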
CHO-K1 HTRF cnt: counter-screen for OX1R antagonists: effect in parental CHO-K1 cells; shares compounds with OX1R antag-1; HTRF counterscreen; inhibition, % at 6.6 µM; actives 48% (n = 1,800); AID 493232; in the data active means inhibition above about 17%;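 further: 0% = agonist challenge with vehicle and 100% = vehicle alone without agonist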
An asterisk follows results filed as active; . = no result given. Only some compounds are listed: those with a hit (about 4.3% of all), similar ones and a draw of the others.

SMILES | TAAR1 antag | OX1R antag-1 | CHO parental Ca | OX1R antag-2 | GalR3 antagonist | TAAR1 agonist | OX1R Ca confirm | CHO Ca triplic | OX1R HTRF confirm | CHO-K1 HTRF cnt
CCOC(=O)C1=C(C)N(C[C@@H]2CC[C@@H](Cc3ccc(-c4ccccc4)cc3)O2)C(=O)NC1C1CC1 (stereo partly drawn) | 4 | 34* | 12 | 51* | -6 | 2 | 10 | -18 | 28 | 1
COc1ccc(-c2ccc3nnc(SCC(N)=O)n3n2)cc1 | -13 | 54 | -7 | 5 | -4 | -2 | . | . | . | .
Cc1ccc(Nc2ccc(C(=O)O)cc2[N+](=O)[O-])cc1 | -14 | 3 | -5 | -21 | 8 | -3 | . | . | . | .
COc1ccccc1C(=O)Nc1nc2cc3c(cc2s1)OCCO3 | . | 106* | 7 | 39 | . | . | 51* | -6 | 95* | 4
O=[N+]([O-])c1ccc(/C=N\NS(=O)(=O)c2ccc(F)cc2)o1 | -2 | 7 | 1 | 27 | -2 | 2 | -3 | 3 | . | .
CCCNC(=O)C(Cc1cccc(OC)c1)NC(=O)c1ccc(C(C)(C)C)cc1 (stereo not drawn) | 4 | 2 | -18 | -39 | 0 | 1 | . | . | . | .
CC(C(=O)NC1CCCCC1)N(Cc1ccccc1)C(=O)c1snc(C(N)=O)c1N (stereo not drawn) | 5 | 37 | -13 | -2 | 3 | 0 | . | . | . | .
O=C(Nc1cccc(-c2nc3ccccc3s2)c1)c1ccc2c(c1)OCO2 | 26 | 87* | -19 | 44* | 3 | 10 | 25 | -6 | 94* | 15
CCCCc1ccc(S(=O)(=O)NCCc2ccncc2)cc1 | -9 | 76* | 19 | 26 | -4 | 4 | 0 | 6 | 36 | 3
Nc1ccn([C@@H]2O[C@H](C(=O)N[C@H](Cc3ccccc3)C(=O)NCC(=O)N3CCOCC3)[C@@H](O)[C@H]2O)c(=O)n1 | -15 | . | . | . | -5 | 0 | . | . | . | .
COc1ccc(-n2c(-c3ccc(Cl)cc3)c[n+]3c2CCCCC3)cc1 | -28 | 1 | -9 | -16 | -5 | 0 | . | . | . | .
CCN(CC)c1ccc(/C=N/NC(=O)c2ccco2)c(O)c1 | 12 | 68* | 12 | 36* | -5 | 4 | 73* | 18 | 88* | 11
Fc1ccc(C2=CC(c3ccc(Br)o3)n3ncnc3N2)cc1 (stereo not drawn) | . | 20 | 36 | 47 | . | . | 5 | 9 | . | .
COc1ccc(OC)c(NC(=O)c2cc3ccccc3o2)c1 | 13 | 85* | -7 | 41* | -5 | 7 | 0 | -7 | 52 | 12
Cc1ccc(-c2c(C(=O)N/N=C/c3ccc4c(c3)OCO4)nnn2-c2nonc2N)cc1 | 28 | 74* | -11 | 46 | -8 | 26 | 28 | 3 | 88* | 0
Cc1cnc(NC(=O)c2cccs2)s1 | -5 | 20 | 13 | -2 | -12 | -2 | . | . | . | .
COc1ccc(-c2[nH]ncc2N=Nc2ccccc2)cc1 | 2 | 98* | 5 | 28 | -2 | 8 | 25 | 2 | 45 | 13
Cc1cccc(-c2cc3nc(-c4ccccc4)cc(N4CCC5(CC4)OCCO5)n3n2)c1 | 19 | 64* | -25 | 47* | -5 | 9 | 25 | -7 | 70* | 5
Cc1cccc(C2c3[nH]c4ccccc4c3CCN2C(=O)Cc2nc(-c3ccccc3)n[nH]2)n1 (stereo not drawn) | 24 | 10 | 10 | 41 | -8 | 6 | 18 | -20 | . | .
O=c1oc(Nc2cccc(F)c2)nc2ccccc12 | -13 | 22 | 4 | -5 | -3 | 8 | . | . | . | .
